From PubChem BioAssay
Hits are enriched below; roughly 5.8% of the tested compounds scored in any of these assays.
PLK1 kinase inh: PLK1 (human) kinase inhibition; P53350; recombinant PLK1 kinase, TR-FRET peptide phosphorylation; inhibition, % at 10 µM; 97,000 tested, 0.53% active;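 active = inhibition of 50% or more in the single-concentration screen; inactive = inhibition below 50%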
Rev-RRE block: inhibitors of HIV-1 Rev-RRE RNA interaction | 97,000 tested, 0.79% active | Rev peptide-RRE RNA binding, FRET | inhibition, % at 8 µM | P05866 | AID 704;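 active = inhibition above the screen-wide mean plus 3 SD, cut at about 35% in these data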
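Test system – labelled RRE RNA duplex and labelled Rev peptide · Signal – fluorescein-to-Cy5 FRET, 480 nm excitation · Evaluation – % inhibition of FRET ratio versus controls · Benchmarks – DMSO low control, neomycin B high control · Incubation – 5 min RNA-compound premix plus 15 min binding step, 25 °C · Medium – HEPES pH 7.5 salt buffer with EDTA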
Plk1 PBD FP: blocks phosphopeptide binding to human Plk1 polo box domain. P53350. Plk1 PBD phosphopeptide binding, fluorescence polarization. inhibition, %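 (tested at about 20 µM)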. 97,000 tested, 0.13% active. AID 693; in the data active = inhibition above about 34%, passing the limit was not always enough
Cav32 inh: blocks human Cav3.2 T-type calcium channel | B-score at 10 µM | 100,000 tested, 4% active | O95180 | Cav3.2-expressing cells, Fluo-4 calcium fluorescence FDSS; active compounds read low;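 active = single-dose well whose peak fluorescence ratio is a statistical outlier from its plate by either plate-standardised score or position-corrected B-score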
Target sequence (O95180 whole entry, looked up): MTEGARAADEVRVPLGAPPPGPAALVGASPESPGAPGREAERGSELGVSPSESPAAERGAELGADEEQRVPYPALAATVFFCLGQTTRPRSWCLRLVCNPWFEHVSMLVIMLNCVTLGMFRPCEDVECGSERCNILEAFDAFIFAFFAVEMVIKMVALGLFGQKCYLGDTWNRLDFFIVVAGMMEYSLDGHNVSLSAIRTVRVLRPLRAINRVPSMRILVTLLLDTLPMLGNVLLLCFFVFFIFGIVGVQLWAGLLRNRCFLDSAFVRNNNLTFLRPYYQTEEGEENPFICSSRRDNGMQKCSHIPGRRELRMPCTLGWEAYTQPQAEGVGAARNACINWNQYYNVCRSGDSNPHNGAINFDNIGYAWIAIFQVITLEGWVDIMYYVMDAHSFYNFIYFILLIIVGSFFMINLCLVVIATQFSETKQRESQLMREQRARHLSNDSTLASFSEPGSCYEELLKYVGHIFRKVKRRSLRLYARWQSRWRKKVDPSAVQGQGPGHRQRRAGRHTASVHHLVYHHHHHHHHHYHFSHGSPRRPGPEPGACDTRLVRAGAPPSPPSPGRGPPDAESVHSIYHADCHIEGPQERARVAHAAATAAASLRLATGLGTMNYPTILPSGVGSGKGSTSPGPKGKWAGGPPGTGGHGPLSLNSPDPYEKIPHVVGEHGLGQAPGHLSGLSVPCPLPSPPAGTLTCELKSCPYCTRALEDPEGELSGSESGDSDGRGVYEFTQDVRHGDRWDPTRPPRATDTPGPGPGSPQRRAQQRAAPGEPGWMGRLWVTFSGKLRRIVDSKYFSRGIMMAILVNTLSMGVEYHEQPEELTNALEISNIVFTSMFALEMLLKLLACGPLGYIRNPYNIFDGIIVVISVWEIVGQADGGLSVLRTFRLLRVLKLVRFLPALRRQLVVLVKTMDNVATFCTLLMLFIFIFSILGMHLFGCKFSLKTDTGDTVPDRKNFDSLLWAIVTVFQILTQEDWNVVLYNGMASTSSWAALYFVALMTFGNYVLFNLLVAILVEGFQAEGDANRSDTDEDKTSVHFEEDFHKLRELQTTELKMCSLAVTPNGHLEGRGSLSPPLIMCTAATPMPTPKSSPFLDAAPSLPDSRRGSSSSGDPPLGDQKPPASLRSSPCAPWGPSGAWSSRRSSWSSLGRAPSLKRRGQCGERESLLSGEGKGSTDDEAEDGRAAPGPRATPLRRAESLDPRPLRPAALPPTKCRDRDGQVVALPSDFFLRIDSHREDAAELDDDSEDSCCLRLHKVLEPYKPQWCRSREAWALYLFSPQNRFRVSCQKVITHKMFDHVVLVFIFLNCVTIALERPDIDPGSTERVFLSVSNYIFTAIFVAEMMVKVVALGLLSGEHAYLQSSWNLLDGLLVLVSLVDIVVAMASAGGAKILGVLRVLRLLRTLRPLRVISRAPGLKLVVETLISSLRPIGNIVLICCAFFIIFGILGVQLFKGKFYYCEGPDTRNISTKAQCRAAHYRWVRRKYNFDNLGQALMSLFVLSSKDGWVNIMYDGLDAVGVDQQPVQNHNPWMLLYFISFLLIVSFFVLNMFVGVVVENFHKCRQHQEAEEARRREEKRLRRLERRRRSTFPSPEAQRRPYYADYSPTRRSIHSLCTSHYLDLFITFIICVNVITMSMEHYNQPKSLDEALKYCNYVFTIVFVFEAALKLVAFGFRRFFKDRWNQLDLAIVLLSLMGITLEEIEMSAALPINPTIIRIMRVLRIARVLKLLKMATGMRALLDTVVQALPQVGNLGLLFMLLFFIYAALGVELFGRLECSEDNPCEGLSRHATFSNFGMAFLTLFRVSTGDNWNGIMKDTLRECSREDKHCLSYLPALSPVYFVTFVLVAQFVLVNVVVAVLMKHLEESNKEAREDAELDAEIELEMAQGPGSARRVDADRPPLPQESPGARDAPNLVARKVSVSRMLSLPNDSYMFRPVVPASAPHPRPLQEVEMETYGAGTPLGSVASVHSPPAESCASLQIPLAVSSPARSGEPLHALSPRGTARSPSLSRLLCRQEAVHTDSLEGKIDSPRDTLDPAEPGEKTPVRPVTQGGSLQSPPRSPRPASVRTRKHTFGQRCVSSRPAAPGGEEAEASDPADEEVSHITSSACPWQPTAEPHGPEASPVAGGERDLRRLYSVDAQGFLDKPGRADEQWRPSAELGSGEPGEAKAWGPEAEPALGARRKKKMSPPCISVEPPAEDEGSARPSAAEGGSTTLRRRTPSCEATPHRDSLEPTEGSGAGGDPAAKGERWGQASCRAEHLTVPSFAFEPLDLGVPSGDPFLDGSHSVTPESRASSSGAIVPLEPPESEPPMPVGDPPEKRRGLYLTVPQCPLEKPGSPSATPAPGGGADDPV
FAK blocker: FAK (human) kinase inhibition. 97,000 tested, 0.84% active. inhibition, %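 (tested at 7 µM)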. Q05397. biochemical FAK kinase activity assay; in the data active = inhibition above about 19%
PTK2B oligo ant: Pyk2 (human) oligomerization antagonism; z-score (the deposit names both 25 µM and 10 µM); Q14289; Q293 cells, Pyk2 FERM NanoBiT luminescence; active compounds read low; 99,000 tested, 0.83% active;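 active = Z-score of -3 or lower, scaled per plate to the spread of control and sample wells; inactive = z-score above -3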;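 note: negative z-score means lost luminescence so less FERM oligomerization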
Of the large screens only hits and unclear results are named; the others gave an inactive call; [ ] = dose if it differs, or a comment.

N#CCN1CCN(CCC(=O)Nc2ccc(OCc3ccccc3)cc2)CC1	none
Cc1cc(C)c(S(=O)(=O)c2ccccc2)c(OC(=O)c2c(Cl)cccc2Cl)n1	Cav32 inh -4.6
O=c1oc2ccccc2cc1-c1nnc(NCc2ccco2)s1	Rev-RRE block 44.0
CCc1ccc2nc(N3C(=O)C(O)=C(C(=O)c4ccco4)C3c3cccs3)sc2c1 (stereo unspecified)	Cav32 inh -4.3
COc1ccc(N2CCN(S(=O)(=O)c3ccc(C(=O)NCc4ccco4)cc3)CC2)cc1	Cav32 inh -3.9
COCC(=O)NC1CCN(C(=O)NCc2ccccc2)CC1	none
CCN=c1scc(C)n1/N=C/c1ccsc1	none
COC(=O)c1cc(C(=O)OC)cc(S(=O)(=O)Nc2ccc(Cl)c(N)c2)c1	none
CNC(=O)C1C2C=CC3(O2)C1C(=O)N(CCOC)C3C(=O)NCc1ccc(OC)cc1 (stereo unspecified)	none (no result: PLK1 kinase inh, Rev-RRE block, Plk1 PBD FP, FAK blocker)
CCn1c2ccccc2c2cc(/C=N/NC(=O)c3cccc(C)c3)ccc21	Cav32 inh -4.2
COC(=O)c1cc(OC)c(OC)cc1NC(=O)c1ccoc1C	none (no result: PTK2B oligo ant)
Cn1cccc1Cc1nnc(SCC(=O)Nc2ccccc2F)n1CCc1ccccc1	none (no result: PTK2B oligo ant)
CCOC(=O)C(C)n1cnc2c(nnn2Cc2ccc(Cl)cc2)c1=O (stereo unspecified)	Cav32 inh -4.48
Cc1c(NC(=O)CN2CCN(C(c3ccccc3)c3ccccc3)CC2)c(=O)n(-c2ccccc2)n1C	PTK2B oligo ant -3.52
O=C(CS(=O)(=O)Cc1ccccc1)Nc1ccc(S(=O)(=O)N2CCCCCC2)cc1	Cav32 inh -7.1
CNC(=S)N(Cc1ccc2c(c1)OCO2)C1CC(=O)N(c2ccc(F)cc2)C1=O (stereo unspecified)	Cav32 inh -4
Cc1ccnc(NC(=O)CCC(=O)N(CC(=O)NC2CCCCC2)c2ccc3c(c2)OCO3)c1	Cav32 inh -4.5 (no result: PLK1 kinase inh, Rev-RRE block, Plk1 PBD FP, FAK blocker)
COc1ccc(O)c(/C=N/Nc2nc(Nc3ccccc3)nc(-n3nc(C)cc3C)n2)c1	Cav32 inh -4.4
CCN(CC)S(=O)(=O)c1ccc(C(=O)N2CCN=C2SCc2cccnc2)cc1	none
Clc1ccc(C(c2nnnn2C2CCCCC2)N(Cc2cccnc2)Cc2ccco2)cc1 (stereo unspecified)	Cav32 inh -3.9
COC(=O)/C=c1/s/c(=C(/C#N)C(=O)N2CCOCC2)n(-c2ccccc2)c1=O	none
CC(C)(C)C(=O)NCCCc1nc2ccccc2n1CCCOc1ccc(Cl)cc1	Cav32 inh -6.68
Cc1ccc(Nc2c([N+](=O)[O-])cc(C(=O)N3CC(=O)Nc4ccccc43)cc2[N+](=O)[O-])c(C)c1	PTK2B oligo ant -3.4
O=C1CC(c2cccc(Br)c2)c2cc3c(cc2N1)CCC3 (stereo unspecified)	none (no result: Cav32 inh)
O=C(NC1CCCCCC1)c1nnc(Cc2ccc(Cl)cc2)o1	none (no result: PLK1 kinase inh, Rev-RRE block, Plk1 PBD FP, FAK blocker, PTK2B oligo ant)
CCCNC(=O)c1ccc2c(c1)C1C3CCC(C3)C1C(c1ccccc1)N2 (stereo unspecified)	Cav32 inh -5
O=C(c1ccccn1)N1CCN(c2ccc(C(F)(F)F)cn2)CC1	none
CC1(C)CC(NC(=O)C23CCC(C)(C(=O)C2)C3(C)C)CC(C)(C)N1 (stereo unspecified)	none
O=C(CSc1nnc(-c2ccc(OC(F)F)cc2)o1)NCc1cccs1	none
CCOC(=O)c1c(C)[nH]c(C)c1C(=O)CSc1ncccn1	none
Cc1ccccc1NC(=O)CSc1nnc(-c2ccco2)c(-c2ccco2)n1	none
Cc1nc([N+](=O)[O-])nn1C12CC3CC(CC(Cl)(C3)C1)C2	none (no result: PLK1 kinase inh, Rev-RRE block, Plk1 PBD FP, Cav32 inh, FAK blocker)
CCOc1cc(-c2noc(N)c2C(=O)OC)cc(OCC)c1OCC	none (no result: Cav32 inh)
CCCn1c(=O)[nH]c(=O)c2c1nc(-c1ccccc1)n2CCN1CCOCC1	none
CCOC(=O)NC(=O)/C(C#N)=N\Nc1ccc(Cl)cc1	Cav32 inh -5.1
CCCN1C(=O)/C(=C/c2c(NCCCOC(C)C)nc3c(C)cccn3c2=O)SC1=S	Rev-RRE block 94[fluorescence artefact?]
Cc1ccc2c(CC(=O)N3CCN(S(=O)(=O)c4ccc5c(c4)OCCO5)CC3)coc2c1	Cav32 inh -5.56
Cc1ccccc1OC(=O)C1C(c2ccccc2)C(C(=O)O)C1c1ccccc1 (stereo unspecified)	none
CC(Sc1nnc2c(n1)C1(C)CCC2C1(C)C)C(=O)Nc1ccccc1 (stereo unspecified)	none
COc1ccc(C2NC(=O)c3sc(=S)n(-c4ccccc4)c3N2)cc1 (stereo unspecified)	Cav32 inh -8.4
O=C(CC1CCCCC1)c1c(O)c2ccccc2oc1=O	Cav32 inh -7.6
CCCCn1nnnc1SCC(=O)N1CCOCC1	none
CCOC(=O)/C(C#N)=C1/SC(CCO)C(=O)N1c1ccccc1 (stereo unspecified)	FAK blocker 23
CC#CCN1c2ccccc2[C@]23C[C@@H](C(=O)OC)N(C(=O)c4ccco4)C2=NC(C(=O)OC)=C(C(=O)OC)[C@H]13	none (no result: PLK1 kinase inh, Rev-RRE block, Plk1 PBD FP, FAK blocker, PTK2B oligo ant)
CCNc1nc(NC(C)C)nc(Oc2ccc(/C=N/O)cc2)n1	none
Cc1ccc(N2C(=O)N(CC(=O)NC(c3ccccc3)c3ccccc3)C(=O)C2C)cc1 (stereo unspecified)	Cav32 inh -10.3
COc1cccc(-c2cc(=O)c3cc(NC(=O)c4ccc(N(C)C)cc4)ccc3[nH]2)c1	none (no result: PLK1 kinase inh, Rev-RRE block, Plk1 PBD FP, FAK blocker, PTK2B oligo ant)
COc1ccc(C(=O)Nc2nc3nc(-c4ccccc4)cc(=O)n3[nH]2)cc1	none
Cc1cccc(N(CC(=O)NCc2ccc3c(c2)OCO3)C(=O)CCC(=O)Nc2ccccn2)c1	none (no result: Cav32 inh)
Cc1ccc(C(=O)O)cc1S(=O)(=O)N1CCOCC1	none
COc1ccc(OC)c(C(c2nnnn2CCc2ccccc2)N2CCN(c3ccccc3)CC2)c1 (stereo unspecified)	none
CC(=O)N1CCC2(CC1)C(C#N)=C(N)Oc1c2sc2nc(C)cc(C)c12	none (no result: PLK1 kinase inh, Rev-RRE block, Plk1 PBD FP, FAK blocker)
COc1cccc(NC(=O)Nc2ccc3c(c2)N(C)C(=O)CS3)c1	PTK2B oligo ant -4
CCCCCC(=O)Nc1cccc(C2=NOC3(C2)C[C@@H](C(N)=O)N(C(=O)CC(c2ccccc2)c2ccccc2)C3)c1 (stereo partly specified)	none (no result: PLK1 kinase inh, Rev-RRE block, Plk1 PBD FP, FAK blocker, PTK2B oligo ant)
CCCC[C@H]1C2=C3[C@@H](CC(C(=O)OC)=C[C@@H](C(=O)OC)[C@H]3C(C)(C)C2=O)n2c(=O)n(-c3ccccc3)c(=O)n21	none (no result: PLK1 kinase inh, Rev-RRE block, Plk1 PBD FP, FAK blocker, PTK2B oligo ant)
CCOC(=O)CSc1ncc(OC)c(Sc2ccc(OC)cc2)n1	Cav32 inh -6.6
COc1ccc(-c2cc(C(F)(F)F)c3c(=O)n(-c4ccccc4)[nH]c3n2)cc1	PTK2B oligo ant -4.11
